Published values of several laboratories.
Protocols differ between the studies behind these lines.
CNR1: Cannabinoid receptor 1 (CNR1, Homo sapiens, UniProt P21554)
TBXA2R: Thromboxane A2 receptor (TBXA2R, Homo sapiens, UniProt P21731)
PFF0160c: Dihydroorotate dehydrogenase (quinone), mitochondrial (PFF0160c, Plasmodium falciparum, UniProt Q08210)

| SMILES | target | assay | setting | measurement | result |
| --- | --- | --- | --- | --- | --- |
| O=C(N=Nc1c(O)n(CCCCCF)c2ccccc12)c1ccccc1 | CNR1 | β-arrestin recruitment, agonist | – | EC50 | 1820 nM |
| CNC(=O)c1ccc(-c2cnn3ccc(C(=O)N(C)c4ccc(Cl)c(C(=O)OC)c4)cc23)cc1 | TBXA2R | cell-free assay | – | IC50 | > 30000 nM |
| CCCCCc1cc(O)c2c(c1)OC(C)(CCC=C(C)C)C=C2 (stereo not shown) | CNR1 | cell-free assay | – | Ki | > 1000 nM |
| CC[C@@](O)(c1cnc(C(F)(F)F)c(Cl)c1)c1c2ccn(C3CC3)c(=O)c2nn1C | PFF0160c | enzyme activity, inhibitor | – | IC50 | 12.6 nM |
| O=C(N=Nc1c(O)n(CC2CCCCC2)c2ccccc12)c1ccccc1 | CNR1 | ligand displacement, radioligand | cell membranes | Ki | 70.8 nM |
| C=C1CC/C=C(\C)CC[C@@H]2[C@@H]1CC2(C)C | CNR1 | ligand displacement, radioligand | – | Ki | > 10000 nM |
| CCn1cc(C)c2c([C@@H](N)c3ccc(C(F)(F)F)nc3)n(C)nc2c1=O | PFF0160c | enzyme activity, inhibitor | – | IC50 | 1000 nM |
| CCC(CC)(NC(=O)c1ccc(C2CC2)c(Cc2ccc(F)cc2)n1)C(=O)NCCOCCOCCNC(=O)c1ccc2c(c1)C1(OC2=O)c2ccc(N(C)C)cc2[Si](C)(C)c2cc(N(C)C)ccc21 | CNR1 | ligand displacement, radioligand | cell membranes | Ki | 462 nM |
| C=CCCCn1c(O)c(N=NC(=O)c2ccccc2)c2ccccc21 | CNR1 | ligand displacement, radioligand | cell membranes | Ki | 1660 nM |
| Cn1nc2c(=O)n(C3CC3)ncc2c1[C@](O)(c1ccc(C(F)(F)F)c(C#N)c1)C(F)(F)F | PFF0160c | enzyme activity, inhibitor | – | IC50 | 25.1 nM |
| COC(=O)c1cc(N(C)C(=O)c2ccn3ncc(-c4ccc(C(=O)O)cc4)c3c2)ccc1Cl | TBXA2R | cell-free assay | – | IC50 | > 30000 nM |
| Cc1c(Cc2ccc(C(F)(F)F)cc2)n[nH]c1C(=O)NC1CC1 | PFF0160c | enzyme activity, inhibitor | – | IC50 | > 30000 nM |
| C=C/C=C/CCN1CCC(O)(c2cccc(Br)c2)C1 (stereo not shown) | 5-hydroxytryptamine receptor 2A (HTR2A, Homo sapiens, UniProt P28223) | calcium signal, antagonist | – | IC50 | 15900 nM |
